Columns and labels:
[1] = molecular target: T1, Transient receptor potential cation channel subfamily V member 1 (Rattus norvegicus, UniProt O35433); experiment: Displacement of [3H]RTX from rat TRPV1 expressed in CHO cells; assay type: cell-based
Outline: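 Binding competition against [³H]RTX on rat TRPV1 heterologously expressed in CHO cells. Mean ± SEM from three or more experiments.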

[2] = molecular target: Transient receptor potential cation channel subfamily V member 1 (Rattus norvegicus) (UniProt O35433); experiment: Agonist activity at rat TRPV1 expressed in CHO cells assessed as increase of capsaicin-induced calcium uptake relative to capsaicin; assay type: functional, cell-based
Chain of Transient receptor potential cation channel subfamily V member 1 (Rattus norvegicus) (O35433 whole entry): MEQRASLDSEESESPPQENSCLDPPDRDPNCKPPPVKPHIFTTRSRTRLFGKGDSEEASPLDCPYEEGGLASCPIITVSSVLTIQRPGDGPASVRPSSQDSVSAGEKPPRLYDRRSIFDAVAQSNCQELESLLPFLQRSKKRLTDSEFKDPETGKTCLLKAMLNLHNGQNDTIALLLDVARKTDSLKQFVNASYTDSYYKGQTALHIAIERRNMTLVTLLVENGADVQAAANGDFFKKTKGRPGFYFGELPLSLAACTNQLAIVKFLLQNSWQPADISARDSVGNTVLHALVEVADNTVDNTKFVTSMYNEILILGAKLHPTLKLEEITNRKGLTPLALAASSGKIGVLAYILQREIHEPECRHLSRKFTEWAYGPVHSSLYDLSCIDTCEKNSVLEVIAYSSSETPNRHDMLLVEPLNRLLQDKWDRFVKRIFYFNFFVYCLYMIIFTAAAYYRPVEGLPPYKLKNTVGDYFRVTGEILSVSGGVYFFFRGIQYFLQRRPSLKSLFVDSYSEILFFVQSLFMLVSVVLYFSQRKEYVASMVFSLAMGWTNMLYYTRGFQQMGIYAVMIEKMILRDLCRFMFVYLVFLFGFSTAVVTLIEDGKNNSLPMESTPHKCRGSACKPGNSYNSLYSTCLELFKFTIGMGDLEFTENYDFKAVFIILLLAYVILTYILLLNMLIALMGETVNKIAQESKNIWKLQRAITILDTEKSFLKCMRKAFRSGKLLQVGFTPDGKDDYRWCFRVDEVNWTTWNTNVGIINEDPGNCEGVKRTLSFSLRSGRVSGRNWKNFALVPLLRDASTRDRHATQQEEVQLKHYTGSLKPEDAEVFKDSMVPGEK
Outline: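 ⁴⁵Ca²⁺ uptake in CHO cells heterologously expressing rat TRPV1. Agonist efficacy is given as % of the maximal calcium uptake induced by 300 nM capsaicin. Mean ± SEM from three or more experiments.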

[3] = molecular target: Transient receptor potential cation channel subfamily V member 1 (Rattus norvegicus) (UniProt O35433); experiment: Partial antagonist activity at rat TRPV1 expressed in CHO cells assessed as inhibition of capsaicin-induced calcium uptake; assay type: functional, cell-based; conditions: concentration not given here
Outline: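 ⁴⁵Ca²⁺ uptake antagonism assay in CHO cells heterologously expressing rat TRPV1. The value is the extent of partial antagonism of capsaicin-induced uptake. Mean ± SEM from three or more experiments.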

[4] = molecular target: T1, Transient receptor potential cation channel subfamily V member 1; experiment: Antagonist activity at rat TRPV1 expressed in CHO cells assessed as inhibition of capsaicin-induced calcium uptake; assay type: functional, cell-based
Outline: (§1)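 Functional ⁴⁵Ca²⁺ uptake assay in CHO cells heterologously expressing rat TRPV1. Values are mean ± SEM from three or more experiments.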

[5] = molecular target: T1, Transient receptor potential cation channel subfamily V member 1; experiment: Agonist activity at rat TRPV1 expressed in CHO cells assessed as increase of capsaicin-induced calcium uptake; assay type: functional, cell-based; outline: as §1

T1 sequence (O35433 whole entry): as above

Row | Structure (SMILES) | Ki [1] [nM] | Activity [2] [%] | inhibition [3] [%] | Ki ([4]; read-out: Ki) [nM] | EC50 ([5]; cho) | EC50 ([5]; read-out: EC50) [nM] | Ki ([4]; cho)
1 | COc1cc(CC(=O)NCc2ccc(C(C)(C)C)cc2)c(I)cc1OC(C)=O | 378 | 8 | 85 | – | – | – | –
2 | COc1cc(CC(=O)NCC(COC(=O)C(C)(C)C)Cc2ccc(C)c(C)c2)cc(I)c1O (stereo not given) | 1630 | 6 | – | 225 | – | – | –
3 | COc1cc(CC(=O)NCC(COC(=O)C(C)(C)C)Cc2ccc(C)c(C)c2)cc(I)c1OC(C)=O (stereo not given) | 4530 | 12 | 59 | – | – | – | –
4 | COc1cc(CC(=O)NCC(COC(=O)C(C)(C)C)Cc2ccc(C(C)(C)C)cc2)cc(Cl)c1OC(C)=O (stereo not given) | 21 | 28 | 58 | – | – | – | –
5 | COc1cc(CC(=O)NCc2ccc(C(C)(C)C)cc2)c(Br)cc1O | 364 | 37 | 42 | – | – | – | –
6 | COc1cc(CC(=O)NCc2ccc(C(C)(C)C)cc2)cc(Br)c1O | 91 | 11 | – | 168 | – | – | –
7 | CC(C)(C)C(=O)OCC(CNC(=O)Cc1cc(Cl)c(O)c(Cl)c1)Cc1ccc(C(C)(C)C)cc1 (stereo not given) | 9.3 | – | – | 4.26 | Not Active | – | –
8 | COc1cc(CC(=O)NCC(COC(=O)C(C)(C)C)Cc2ccc(C(C)(C)C)cc2)ccc1NS(C)(=O)=O (stereo not given) | 84.5 | 72 | 15 | – | – | – | –
9 | COc1cc(CC(=O)NCC(COC(=O)C(C)(C)C)Cc2ccc(C(C)(C)C)cc2)cc(Br)c1N (stereo not given) | 79.1 | – | – | 3.4 | Not Active | – | –
10 | COc1cc(CC(=O)NCC(COC(=O)C(C)(C)C)Cc2ccc(C(C)(C)C)cc2)ccc1O (stereo not given) | 13.1 | – | – | – | – | 4.08 | Not Active
11 | COc1cc(CC(=O)NCC(COC(=O)C(C)(C)C)Cc2ccc(C(C)(C)C)cc2)cc(Cl)c1O (stereo not given) | 31 | 25 | 76 | – | – | – | –
12 | COc1cc(CC(=O)NCC(COC(=O)C(C)(C)C)Cc2ccc(C)c(C)c2)cc(Br)c1O (stereo not given) | 56.4 | 43 | 62 | – | – | – | –
13 | CC(C)(C)C(=O)OCC(CNC(=O)Cc1ccc(N)c(Br)c1)Cc1ccc(C(C)(C)C)cc1 (stereo not given) | 57 | 59 | 27 | – | – | – | –
14 | CC(C)(C)C(=O)OCC(CNC(=O)Cc1cc(Br)c(O)c(Br)c1)Cc1ccc(C(C)(C)C)cc1 (stereo not given) | 20.2 | – | – | 10.7 | Not Active | – | –
15 | COc1cc(CC(=O)NCC(COC(=O)C(C)(C)C)Cc2ccc(C(C)(C)C)cc2)cc(I)c1OC(C)=O (stereo not given) | 20.3 | – | – | 19.1 | Not Active | – | –
16 | COc1cc(CC(=O)NCc2ccc(C(C)(C)C)cc2)c(Br)cc1OC(C)=O | 393 | 60 | 59 | – | – | – | –
17 | COc1cc(CC(=O)NCC(COC(=O)C(C)(C)C)Cc2ccc(C(C)(C)C)cc2)c(I)cc1OC(C)=O (stereo not given) | 19.5 | – | – | 53 | Not Active | – | –
18 | COc1cc(CC(=O)NCC(COC(=O)C(C)(C)C)Cc2ccc(C(C)(C)C)cc2)cc(I)c1O (stereo not given) | 22 | – | – | 2.8 | Not Active | – | –
19 | COc1cc(CC(=O)NCC(COC(=O)C(C)(C)C)Cc2ccc(C(C)(C)C)cc2)c(Br)cc1OC(C)=O (stereo not given) | 34.9 | 22 | 63 | – | – | – | –
20 | COc1cc(CC(=O)NCC(COC(=O)C(C)(C)C)Cc2ccc(C(C)(C)C)cc2)c(Br)cc1NS(C)(=O)=O (stereo not given) | 42.9 | 14 | 64 | – | – | – | –
21 | CC(C)(C)C(=O)OCC(CNC(=O)Cc1ccc(N)c(Cl)c1)Cc1ccc(C(C)(C)C)cc1 (stereo not given) | 790 | 85 | 24 | – | – | – | –
22 | COc1cc(CC(=O)NCc2ccc(C(C)(C)C)cc2)cc(Cl)c1O | 164 | 25 | 66 | – | – | – | –

Row | Structure (SMILES) | Ki [1] [nM] | Activity [2] [%] | inhibition [3] [%] | Ki ([4]; read-out: Ki) [nM] | EC50 ([5]; cho) | EC50 ([5]; read-out: EC50) [nM] | Ki ([4]; cho)
23 | CC(C)(C)C(=O)OCC(CNC(=O)Cc1cc(Br)cc(Br)c1)Cc1ccc(C(C)(C)C)cc1 (stereo not given) | 210 | – | – | 108 | Not Active | – | –
24 | CC(C)(C)C(=O)OCC(CNC(=O)Cc1ccc(O)c(Br)c1)Cc1ccc(C(C)(C)C)cc1 (stereo not given) | 25.1 | 72 | 38 | – | – | – | –
25 | COc1cc(CC(=O)NCC(COC(=O)C(C)(C)C)Cc2ccc(C(C)(C)C)cc2)cc(Cl)c1N (stereo not given) | 33.5 | – | – | 4.09 | Not Active | – | –
26 | COc1cc(CC(=O)NCc2ccc(C(C)(C)C)cc2)ccc1O | 667 | – | – | – | – | 82 | Not Active
27 | COc1cc(CC(=O)NCc2ccc(C(C)(C)C)cc2)c(I)cc1O | 850 | 17 | 55 | – | – | – | –
28 | COc1cc(CC(=O)NCc2ccc(C(C)(C)C)cc2)cc(I)c1OC(C)=O | 94 | – | – | 47.9 | Not Active | – | –
29 | CC(C)(C)C(=O)OCC(CNC(=O)Cc1cc(Cl)c(N)c(Cl)c1)Cc1ccc(C(C)(C)C)cc1 (stereo not given) | 9.43 | – | – | 3.96 | Not Active | – | –
30 | COc1cc(CC(=O)NCc2ccc(C(C)(C)C)cc2)cc(Cl)c1OC(C)=O | 205 | 22 | – | 570 | – | – | –
31 | COc1cc(CC(=O)NCC(COC(=O)C(C)(C)C)Cc2ccc(C(C)(C)C)cc2)cc(Br)c1OC(C)=O (stereo not given) | 13.6 | – | – | 72 | Not Active | – | –
32 | COc1cc(CC(=O)NCC(COC(=O)C(C)(C)C)Cc2ccc(C(C)(C)C)cc2)cc(Br)c1O (stereo not given) | 9.4 | – | – | 8.77 | Not Active | – | –
33 | CC(C)(C)C(=O)OCC(CNC(=O)Cc1cc(Br)c(N)c(Br)c1)Cc1ccc(C(C)(C)C)cc1 (stereo not given) | 11.3 | – | – | 4.3 | Not Active | – | –
34 | COc1cc(CC(=O)NCc2ccc(C(C)(C)C)cc2)cc(I)c1O | 89 | – | – | 17.2 | Not Active | – | –
35 | COc1cc(CC(=O)NCC(COC(=O)C(C)(C)C)Cc2ccc(C(C)(C)C)cc2)ccc1N (stereo not given) | 108 | – | – | – | – | 22.9 | Not Active
36 | COc1cc(CC(=O)NCC(COC(=O)C(C)(C)C)Cc2ccc(C)c(C)c2)c(I)cc1O (stereo not given) | 116 | 23 | 53 | – | – | – | –
37 | COc1cc(CC(=O)NCC(COC(=O)C(C)(C)C)Cc2ccc(C(C)(C)C)cc2)c(I)cc1O (stereo not given) | 20.9 | – | – | 13.5 | Not Active | – | –
38 | COc1cc(CC(=O)NCC(COC(=O)C(C)(C)C)Cc2ccc(C(C)(C)C)cc2)c(Cl)cc1OC(C)=O (stereo not given) | 25.1 | 53 | 36 | – | – | – | –
39 | COc1cc(CC(=O)NCc2ccc(C(C)(C)C)cc2)c(Cl)cc1OC(C)=O | 388 | 83 | 62 | – | – | – | –
40 | COc1cc(CC(=O)NCC(COC(=O)C(C)(C)C)Cc2ccc(C(C)(C)C)cc2)c(Cl)cc1O (stereo not given) | 37.6 | 61 | 39 | – | – | – | –
41 | COc1cc(CC(=O)NCc2ccc(C(C)(C)C)cc2)c(Cl)cc1O | 486 | – | – | – | – | 135 | Not Active
42 | COc1cc(CC(=O)NCC(COC(=O)C(C)(C)C)Cc2ccc(C(C)(C)C)cc2)c(Br)cc1O (stereo not given) | 25.3 | 21 | 76 | – | – | – | –
43 | COc1cc(CC(=O)NCc2ccc(C(C)(C)C)cc2)cc(Br)c1OC(C)=O | 166 | 9 | 89 | – | – | – | –
44 | CCCCCCCCC(=O)NCc1cc(OC)c(O)cc1I | – | – | – | – | Not Active | – | –
